Measurements from ChEMBL document CHEMBL4706495, “A novel class of small molecule inhibitors with radioprotective properties” (Eur J Med Chem, 2020).
Active and inactive are the calls of the source. The calls are words filed in the database; no cut-off is given here.

Assays:
Jurkat [1] = assay: Cytotoxicity against human Jurkat cells assessed as cell viability at 10 uM measured after 48 hrs by WST-1 assay relative to control; type: functional; settings: read-out: Activity
In short: (§1)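 Ten-line human panel (9 cancer, 1 non-cancerous). Cells were seeded at a pre-established optimal density (500–30 × 10³ per well) and settled overnight. Compounds came from 10 mM DMSO stocks and were tested at two concentrations. WST-1 readout followed the manufacturer's protocol at the end of cultivation. Viability is expressed as % of untreated control cells, mean of three independent experiments.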

MOLT-4 [2] = assay: Cytotoxicity against human MOLT-4 cells assessed as cell viability at 10 uM measured after 48 hrs by WST-1 assay relative to control; type: functional; settings: read-out: Activity; in short: as §1
A549 [3] = assay: Cytotoxicity against human A549 cells assessed as cell viability at 10 uM measured after 48 hrs by WST-1 assay relative to control; type: functional; settings: read-out: Activity; in short: as §1
HT-29 [4] = assay: Cytotoxicity against human HT-29 cells assessed as cell viability at 10 uM measured after 48 hrs by WST-1 assay relative to control; type: functional; settings: read-out: Activity; in short: as §1
PANC-1 [5] = assay: Cytotoxicity against human PANC-1 cells assessed as cell viability at 10 uM measured after 48 hrs by WST-1 assay relative to control; type: functional; settings: read-out: Activity; in short: as §1
A2780 [6] = assay: Cytotoxicity against human A2780 cells assessed as cell viability at 10 uM measured after 48 hrs by WST-1 assay relative to control; type: functional; settings: read-out: Activity; in short: as §1
HeLa [7] = assay: Cytotoxicity against human HeLa cells assessed as cell viability at 10 uM measured after 48 hrs by WST-1 assay relative to control; type: functional; settings: read-out: Activity; in short: as §1
MCF7 [8] = assay: Cytotoxicity against human MCF7 cells assessed as cell viability at 10 uM measured after 48 hrs by WST-1 assay relative to control; type: functional; settings: read-out: Activity; in short: as §1
SAOS-2 [9] = assay: Cytotoxicity against human SAOS-2 cells assessed as cell viability at 10 uM measured after 48 hrs by WST-1 assay relative to control; type: functional; settings: read-out: Activity; in short: as §1
[10] = Cytotoxicity against human MRC5 cells assessed as cell viability at 10 uM measured after 48 hrs by WST-1 assay relative to control; type: cell-based; settings: read-out: Activity; in short: as §1
Jurkat [11] = assay: Cytotoxicity against human Jurkat cells assessed as cell viability at 100 uM measured after 48 hrs by WST-1 assay relative to control; type: functional; settings: read-out: Activity; in short: as §1
MOLT-4 [12] = assay: Cytotoxicity against human MOLT-4 cells assessed as cell viability at 100 uM measured after 48 hrs by WST-1 assay relative to control; type: functional; settings: read-out: Activity; in short: as §1
A549 [13] = assay: Cytotoxicity against human A549 cells assessed as cell viability at 100 uM measured after 48 hrs by WST-1 assay relative to control; type: functional; settings: read-out: Activity; in short: as §1
HT-29 [14] = assay: Cytotoxicity against human HT-29 cells assessed as cell viability at 100 uM measured after 48 hrs by WST-1 assay relative to control; type: functional; settings: read-out: Activity; in short: as §1
PANC-1 [15] = assay: Cytotoxicity against human PANC-1 cells assessed as cell viability at 100 uM measured after 48 hrs by WST-1 assay relative to control; type: functional; settings: read-out: Activity; in short: as §1
A2780 [16] = assay: Cytotoxicity against human A2780 cells assessed as cell viability at 100 uM measured after 48 hrs by WST-1 assay relative to control; type: functional; settings: read-out: Activity; in short: as §1
HeLa [17] = assay: Cytotoxicity against human HeLa cells assessed as cell viability at 100 uM measured after 48 hrs by WST-1 assay relative to control; type: functional; settings: read-out: Activity; in short: as §1
MCF7 [18] = assay: Cytotoxicity against human MCF7 cells assessed as cell viability at 100 uM measured after 48 hrs by WST-1 assay relative to control; type: functional; settings: read-out: Activity; in short: as §1
SAOS-2 [19] = assay: Cytotoxicity against human SAOS-2 cells assessed as cell viability at 100 uM measured after 48 hrs by WST-1 assay relative to control; type: functional; settings: read-out: Activity; in short: as §1
[20] = Cytotoxicity against human MRC5 cells assessed as cell viability at 100 uM measured after 48 hrs by WST-1 assay relative to control; type: cell-based; settings: read-out: Activity; in short: as §1
A549 [21] = assay: Cytotoxicity against human A549 cells assessed as reduction in cell viability incubated for 24 hrs by MTT assay; type: functional, cell-based; settings: A549, 24 h
In short: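 A-549 cells in DMEM with 10% FBS and 1% penicillin-streptomycin were attached overnight. Compounds were prepared in PBS and serially diluted in DMEM, then incubated 24 h. Viability was read by colorimetric MTT reduction against an untreated control on each plate (100%). IC50 came from four-parameter nonlinear regression of the log concentration-response curve, mean ± SEM. MTC is the highest concentration not differing from control (t-test).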

A549 [22] = assay: Cytotoxicity against human A549 cells assessed as maximum tolerated concentration incubated for 24 hrs by MTT assay; type: functional
In short: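 A-549 cells in DMEM with 10% FBS and 1% penicillin-streptomycin, left to attach overnight. Compounds made up in PBS, serially diluted in DMEM, incubated 24 h, then viability read by MTT reduction against untreated controls on each plate. MTC taken as the highest concentration showing no significant difference from non-treated control (t-test).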

MOLT-4 [23] = assay: Radioprotective activity against gamma irradiation-induced apoptosis in human MOLT-4 cells assessed as viable cells at 100 uM pretreated with compound for 1 hr followed by gamma irradiation and measured after 24 hrs by annexinV/propidium iodide staining based flow cytometry (reference value: 40 %); type: functional; settings: MOLT-4, light or radiation study, time 25 hrs, read-out: Activity
[24] = Toxicity in C57Bl/6 mouse assessed as mouth death at 100 mg/kg, ip measured after 30 days; type: organism-based; settings: in vivo, 720 h, time 30 day
In short: (§2)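 Safety in C57Bl/6 mice (27 ± 3 g) given a single 100 mg/kg i.p. injection without irradiation. Deaths, adverse effects and body weight followed over 30 days against an untreated control group. Weight reported as change from day 0.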

[25] = Toxicity in C57Bl/6 mouse assessed as adverse effects at 100 mg/kg, ip measured after 30 days; type: organism-based; settings: in vivo, 720 h, time 30 day; in short: as §2
[26] = Toxicity in C57Bl/6 mouse assessed as average body weight at 100 mg/kg, ip and measured immediately (reference value: 26.3 +/- 2.4 g); type: organism-based; settings: in vivo
[27] = Toxicity in C57Bl/6 mouse assessed as average body weight at 100 mg/kg, ip measured after 30 days (reference value: 27 +/ 3.2 g); type: organism-based; settings: in vivo, 720 h, time 30 day
[28] = Toxicity in C57Bl/6 mouse assessed as change in body weight at 100 mg/kg, ip measured after 30 days (reference value: 103 +/- 12 %); type: organism-based; settings: in vivo, 720 h, time 30 day
Mus musculus [29] = assay: Radioprotective activity in C57Bl/6 mouse assessed as median survival time at 100 mg/kg, ip administered 5 min prior to gamma-irradation at 8.5 Gy and measured after 30 days (reference value: 12 days); type: functional
Mus musculus [30] = assay: Radioprotective activity in C57Bl/6 mouse assessed as average body weight at 100 mg/kg, ip administered 5 min prior to gamma-irradation at 8.5 Gy and measured immediately (reference value: 25.4 +/- 2.6 g); type: functional
Mus musculus [31] = assay: Radioprotective activity in C57Bl/6 mouse assessed as average body weight at 100 mg/kg, ip administered 5 min prior to gamma-irradation at 8.5 Gy and measured after 30 days; type: functional
Mus musculus [32] = assay: Radioprotective activity in C57Bl/6 mouse assessed as body weight gain at 100 mg/kg, ip administered 5 min prior to gamma-irradation at 8.5 Gy measured after 30 days relative to control; type: functional
Mus musculus [33] = assay: Radioprotective activity in C57Bl/6 mouse assessed as increase in absolute B-lymphocytes at 100 mg/kg, ip pretreated with compound for 5 min followed by gamma irradiation at 8.5 Gy and measured after 30 days by flow cytometry; type: functional, organism-based
In short: (§3)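 C57Bl/6 mice receive 100 mg/kg i.p. 5 min before a single 8.5 Gy ⁶⁰Co γ dose. At 7, 12 and 30 days post-irradiation, 100 µl peripheral blood is stained with anti-CD3ε, CD19 and NK1.1 antibodies for 30 min at 4 °C in the dark. Samples are washed twice and analysed by flow cytometry for T, B and NK cells. Mean ± SEM.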

Mus musculus [34] = assay: Radioprotective activity in C57Bl/6 mouse assessed as increase in absolute T-lymphocytes at 100 mg/kg, ip pretreated with compound for 5 min followed by gamma irradiation at 8.5 Gy and measured after 30 days by flow cytometry; type: functional, organism-based; in short: as §3
Mus musculus [35] = assay: Radioprotective activity in C57Bl/6 mouse assessed as increase in absolute NK population at 100 mg/kg, ip pretreated with compound for 5 min followed by gamma irradiation at 8.5 Gy and measured after 30 days by flow cytometry; type: functional, organism-based; in short: as §3

For `COc1ccccc1OCC(O)CN1CCN(CCO)CC1` (stereo not given), the viability at 10 µM (Jurkat [1]) was 106%, the viability at 10 µM (MOLT-4 [2]) was 100% and the viability at 10 µM (A549 [3]) was 91%. It also gave a viability at 10 µM (HT-29 [4]) of 93%, a viability at 10 µM (PANC-1 [5]) of 100% and a viability at 10 µM (A2780 [6]) of 100%. It also gave a viability at 10 µM (HeLa [7]) of 93%, a viability at 10 µM (MCF7 [8]) of 99% and a viability at 10 µM (SAOS-2 [9]) of 106%. The viability at 48 h, 10 µM [10] was 90%, the viability at 100 µM (Jurkat [11]) was 86% and the viability at 100 µM (MOLT-4 [12]) was 76%. For the same compound, the viability at 100 µM (A549 [13]) was 109%, the viability at 100 µM (HT-29 [14]) was 143% and the viability at 100 µM (PANC-1 [15]) was 115%. It also gave a viability at 100 µM (A2780 [16]) of 78%, a viability at 100 µM (HeLa [17]) of 99% and a viability at 100 µM (MCF7 [18]) of 95%. The viability at 100 µM (SAOS-2 [19]) was 82%, the viability at 48 h, 100 µM [20] was 109% and the IC50 (A549 [21]) was 9.27 mM. For the same compound, the MTD (A549 [22]) was 1.56 mM, the viability at 100 µM (MOLT-4 [23]) was 59% and the Activity [24] was “Non-Toxic”. For the same compound, the Activity [25] was “Non-Toxic”, the Activity [26] was 27.9 g and the Activity [27] was 28.5 g. It also gave an Activity [28] of 102%, an MST (Mus musculus [29]) of 13 days and an Activity (Mus musculus [30]) of 26.8 g. For the same compound, the Activity (Mus musculus [31]) was 27.6 g, the Activity (Mus musculus [32]) was 102% and the Activity (Mus musculus [33]) was “Active”. For the same compound, the Activity (Mus musculus [34]) was “Active” and the Activity (Mus musculus [35]) was “Active”.
